Apaf-1 act – human Apaf-1 activation; O14727; 0.31% of 330,000 active; Apaf-1 apoptosome caspase-3 activation, DEVD-Rh110 fluorescence; stronger effect = lower value; activity change, negative = activation, % at 20 µM;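 active = activity change at or below -40% at 20 µM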
Target sequence (O14727 whole entry, looked up): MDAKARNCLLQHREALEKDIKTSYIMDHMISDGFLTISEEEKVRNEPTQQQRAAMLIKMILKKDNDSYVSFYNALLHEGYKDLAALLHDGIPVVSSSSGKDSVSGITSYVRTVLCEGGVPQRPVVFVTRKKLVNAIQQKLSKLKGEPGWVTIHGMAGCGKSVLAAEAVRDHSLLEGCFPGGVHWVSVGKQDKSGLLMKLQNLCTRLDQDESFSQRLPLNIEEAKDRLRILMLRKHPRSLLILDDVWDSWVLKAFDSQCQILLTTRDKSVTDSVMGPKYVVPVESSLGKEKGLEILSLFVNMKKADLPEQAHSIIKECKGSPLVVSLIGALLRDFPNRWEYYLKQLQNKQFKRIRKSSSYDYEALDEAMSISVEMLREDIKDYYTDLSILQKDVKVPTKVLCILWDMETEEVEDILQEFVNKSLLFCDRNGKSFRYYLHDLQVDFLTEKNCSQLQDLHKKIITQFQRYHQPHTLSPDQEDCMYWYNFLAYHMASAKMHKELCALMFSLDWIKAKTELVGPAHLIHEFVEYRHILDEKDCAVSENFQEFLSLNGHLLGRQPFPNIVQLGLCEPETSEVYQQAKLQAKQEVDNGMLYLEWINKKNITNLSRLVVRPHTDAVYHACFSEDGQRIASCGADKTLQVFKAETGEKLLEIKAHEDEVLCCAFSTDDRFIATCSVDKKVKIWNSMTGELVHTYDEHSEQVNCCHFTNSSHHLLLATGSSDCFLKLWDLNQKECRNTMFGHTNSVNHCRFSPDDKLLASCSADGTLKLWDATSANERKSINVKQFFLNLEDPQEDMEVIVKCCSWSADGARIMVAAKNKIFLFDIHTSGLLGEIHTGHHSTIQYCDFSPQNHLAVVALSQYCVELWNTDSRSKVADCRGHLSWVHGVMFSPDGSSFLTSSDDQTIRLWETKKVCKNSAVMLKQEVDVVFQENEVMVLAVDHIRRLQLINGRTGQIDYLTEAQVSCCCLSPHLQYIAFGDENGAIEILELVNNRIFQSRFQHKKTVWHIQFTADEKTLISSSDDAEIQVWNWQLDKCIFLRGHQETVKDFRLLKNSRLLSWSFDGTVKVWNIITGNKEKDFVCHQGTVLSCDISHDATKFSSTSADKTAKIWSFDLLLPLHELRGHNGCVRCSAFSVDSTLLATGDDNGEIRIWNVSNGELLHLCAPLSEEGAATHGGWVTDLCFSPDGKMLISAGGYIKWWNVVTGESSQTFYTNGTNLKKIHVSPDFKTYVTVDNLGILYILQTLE
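Material: biochemical Apaf-1 apoptosome reconstitution; Medium: 20 mM HEPES buffer, pH 7.5, containing CHAPS and BSA; Reagent: dATP, cytochrome c, and (Z-DEVD)2-Rh110 caspase-3 substrate; Times: 30 min preincubation, 50 min reaction, room temperature; Signal: Rh110 fluorescence, excitation 480 nm, emission 540 nm; Measure: Caspase-3 activity via Apaf-1.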
Rh110 interf act – Rh110 signal interference in Apaf-1 activator counter-screen | shares compounds with Apaf-1 act | Rh110 fluorescence interference, quenched caspase reaction, Ex480/Em540 | fluorescence interference (activity change), % at 20 µM, hits read low | 980 tested, under 10 active | AID 504616;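 active = mean activity change at or below -40% when tested at 20 µM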
Apaf-1 act conf – Apaf-1 (human) activation, single-dose confirmed. shares compounds with Apaf-1 act. reconstituted apoptosome caspase-3 activity, DEVD-Rh110 fluorescence; stronger effect = lower value. activity change, negative = activation, % at 20 µM. 5% of 980 active;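 active = mean activity change at or below -40%, meaning activation of 40% or more, at 20 µM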
Numbers without * were called inactive; / = no result given. A selection follows.

SMILES | Apaf-1 act | Rh110 interf act | Apaf-1 act conf
CC1=NN(c2ccccc2)C(=O)/C1=C/c1cccs1 | 90 | / | /
COc1cccc2c1C(=O)c1ccc3ccccc3c1C2=O | 72 | / | /
Cc1ccc2c(C)nc(Nc3nc(CSc4nc5ccccc5[nH]4)cc(=O)[nH]3)nc2c1 | -71* | 4 | 5
CCN1CCN(C2=C(NS(=O)(=O)c3ccc(Br)cc3)C(=O)c3ccccc3C2=O)CC1 | 88 | / | /
O=C1N(c2ccccc2)c2ccccc2C1(Cc1ccncc1)Cc1ccncc1 | 5 | / | /
CCCCCCCCCC[N+](C)(C)CC/C=C1/c2ccccc2Sc2ccc(Cl)cc21 | 81 | / | /
Cc1cccc(C(=O)N/N=C/c2ccncc2)c1 | -45* | 2 | 13
CCCCCCc1cc2cc(-c3nnc(-c4ccccc4OC)o3)c(=O)oc2cc1O | 62 | / | /
CCC(CO)Oc1cc(NCc2cccc(C)c2)c2ncn(C(C)C)c2c1 (stereo unspecified) | 54 | / | /
COc1ccc(Cl)cc1C(=O)NNC(=O)COC(=O)c1ccc(Br)o1 | -41* | 11 | 13
Cc1cc(Cl)ccc1NC(=O)c1ccc2c(c1)CCN2S(C)(=O)=O | -170* | -5 | 21
O=C(COc1ccc(-c2ccccc2)cc1)NNC(=O)Nc1ccc(F)cc1F | -54* | 4 | 16
Cc1ccc(NC(=S)Nc2cccc3cnccc23)cc1C | 53 | / | /
CC1(C)CC2CC(C)(CN2C(=O)c2cccs2)C1 (stereo unspecified) | -95* | 6 | 13
CCOc1ccc(NC(=S)Nc2cccc3ccccc23)cc1 | 66 | / | /
CCCC(=O)OCCNc1cc(SCc2ccco2)c2nonc2c1[N+](=O)[O-] | 57 | / | /
COc1cc2ccccc2cc1C(=O)Nc1sc2c(c1C(N)=O)CCN(C(C)C)C2 | 51 | / | /
CC(=O)OCCCNc1cc(Sc2nc3ccccc3s2)c2nonc2c1[N+](=O)[O-] | 96 | / | /
c1cc2c3c(cccc3c1)NC1(CCCCCC1)N2 | 49 | / | /
CC1=CC2=NC(=O)/C(=C/c3coc4ccc(Cl)cc4c3=O)C(=N)N2O1 | -522* | -14 | 11
COc1ccc(OCCNc2c([N+](=O)[O-])c(=O)oc3ccccc23)cc1 | 73 | / | /
COc1cc(C2C(C#N)=C(C)NC3=C2C(=O)c2ccccc23)cc(OC)c1OC (stereo unspecified) | 54 | / | /
Fc1cccc(Cl)c1CNc1ccc(N2CCCC2)cc1 | 48 | / | /
CCc1cc2c(SCC(=O)N3CC(=O)Nc4ccccc43)ncnc2s1 | 55 | / | /
COc1ccc(CCn2c(N)c(C#N)c3nc4ccccc4nc32)cc1OC | 60 | / | /
SMILES | Apaf-1 act | Rh110 interf act | Apaf-1 act conf
CCCN(CC(=O)Nc1ccccc1C)C(=O)C1CCN(c2ncnc3sc(C)c(C)c23)CC1 | 49 | / | /
O=C1CCCC/C1=C\Nc1ccc(Cl)cn1 | -73* | 9 | 17
CC1=NN(c2ccc(C)cc2)C(=O)/C1=C\c1ccc(Br)s1 | 89 | / | /
NS(=O)(=O)Cc1noc2ccccc12 | -79* | -4 | 7
O=C1CSC(c2cccnc2)N1CC1CC1 (stereo unspecified) | -112* | 1 | 13
CC1=NN(c2ccc(C(=O)O)cc2)C(=O)/C1=C\c1ccc(OC(=O)c2cccs2)cc1 | 75 | / | /
CCOc1ccccc1NC(=O)COc1ccc2ccc(=O)oc2c1 | -87* | 3 | 3
CN1CCN(c2nc(-c3ccc(C(C)(C)C)cc3)nc3ccccc23)CC1 | 43 | / | /
COc1ccc(C(c2c(C)[nH]n(-c3ccccc3)c2=O)c2c(C)[nH]n(-c3ccccc3)c2=O)cc1OC | 97 | / | /
Cc1ccc(O)c(CNc2cccc3cccnc23)c1 | 93 | / | /
CCn1nc(C(=O)Nc2ccccc2C)c(Cl)c1Cl | -137* | -2 | 8
CCOc1ccc(NC(=O)CN(C)C(=O)c2ccccc2OCc2cccc(C)c2)cc1OCC | 46 | / | /
COc1cc(/C=C2/C(=O)N(c3ccc(C(=O)O)cc3)N=C2C)cc(OC)c1O | 78 | / | /
CC(C)NC(=O)C1CCN(S(=O)(=O)c2ccc(N3CCCC3=O)cc2)CC1 | -332* | -3 | 2
CCOC(=O)c1c(CSC(=N)N)n(-c2ccc(C)cc2)c2cc(Br)c(OC(C)=O)cc12 | 46 | / | /
O=S(=O)(/N=C/N1CCOCC1)c1ccc(Cl)cc1 | 43 | / | /
O=C1c2ccccc2[C@@H]2C[C@@H](O)[C@H](Nc3cccc4ccccc34)CCN12 | 53 | / | /
COc1ccc(C(=O)O)cc1NC(=S)NC(=O)CSc1ccc(Cl)cc1 | -152* | -11 | 15
CCN1/C(=C/C=C/c2sc3ccccc3[n+]2CC)Sc2ccccc21 | 90 | / | /
O=C(Nc1ccccc1O)c1ccc2c(c1)C(=O)N(Cc1ccco1)C2=O | -93* | -9 | 5
COc1c(Cl)cc(Cl)cc1C(=O)Nc1ccccc1N1CCN(C(C)=O)CC1 | -325* | -2 | 12
C#CCOCCOCCOCCNc1nc(N2CCN(C(=O)CCCCCCCCCCNC(=O)[C@H]([C@@H](C)CC)n3cc(CCCCN=C(N)N)nn3)CC2)nc(N2CCN(C(=O)CCCCCCCCCCNC(=O)[C@@H]([C@H](C)O)n3cc(C)nn3)CC2)n1 | 45 | / | /
COCCn1c(=S)[nH]c2cc(OC)c(OC)cc2c1=O | -93* | 2 | 7
O=C(COC(=O)c1cc(Cl)ccc1Cl)NCCN1C(=O)CSC1=O | 43 | / | /
Cc1ccc(C2(c3noc(CN(C)CC4CCCCO4)n3)CCCC2)cc1 (stereo unspecified) | -413* | 19 | 18
SMILES | Apaf-1 act | Rh110 interf act | Apaf-1 act conf
CNc1cc(C)c(C#N)c2nc3ccccc3n12 | -58* | 7 | 3
N#Cc1c(N)n(CCNC(=O)c2ccc(Cl)cc2)c2nc3ccccc3nc12 | 67 | / | /
CCOC(=O)C(NC(=O)c1ccccc1Cl)(Nc1ccc(C(F)(F)F)cc1)C(F)(F)F (stereo unspecified) | -406* | 5 | 9
N#CCCS(=O)(=O)c1ccc(N)cc1 | -61* | 0 | 5
CN(C)CCOc1ccc(-c2c(-c3ccsc3)sc3ccccc23)cc1 | 71 | / | /
Cn1c(CN2CCCC2)nc2cc(NC(=O)COc3ccccc3)ccc21 | 53 | / | /
CC(=O)[C@]1(O)Cc2c(O)c3c(c(O)c2[C@@H](O[C@H]2C[C@H](N)[C@H](O)[C@H](C)O2)C1)C(=O)c1ccccc1C3=O | 47 | / | /
O=C(/C=C\c1ccc2c(c1)OCO2)NC1(C(=O)Nc2ccc3c(c2)OCO3)CCCCC1 | -87* | 3 | 14
COc1ccc(/C=N/Nc2cc(N(C)C)nc(N(C)C)n2)cc1 | 97 | / | /

Assay outcomes as filed in PubChem BioAssay.
